Results: paper PMC4387373 (Infectious Disease Reports, 2015)
Read-outs that look alike come from different tables or passages of the source.

Tests used:
[1] = cited from earlier work
[2] = assay type: in vivo, human; details: for concentration at 2 h / concentration at 4 h / concentration at 6 h / concentration at 8 h: human, plasma, oral; for Cthrough (through concentration): patient on sildenafil 40 mg tid, bosentan 125 mg bid, ritonavir-boosted PI
phosphodiesterase = details: same phosphodiesterase specificity as sildenafil; cited from earlier work
[3] = Plasma concentrations of protease inhibitors; assay type: in vivo, human; details: for concentration at 2 h / concentration at 4 h / concentration at 6 h / concentration at 8 h: human, plasma, oral; for Plasma concentration, t0: t0, 8 a.m., before intake of antiretroviral dose, fosamprenavir 700 mg bid
How it was run: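 Heparinized venous blood was drawn before the morning antiretroviral dose (T0) and at 2, 4, 6 and 8 h after it. Plasma was separated by centrifugation and stored at −80 °C. PI levels were measured by a validated HPLC method.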

[4] = cited from earlier work; remark: listed apart in the source
[5] = cited from earlier work; remark: listed apart in the source
[6] = Clinical course of the patient: hemodynamics, functional class, tolerability; assay type: in vivo, human
[7] = coadministered with lopinavir/ritonavir

CCCc1nn(C)c2c(=O)[nH]c(-c3cc(S(=O)(=O)N4CCNCC4)ccc3OCC)nc12 [N-desmethylsildenafil]
Plasma levels as % of the parent drug ([1]; metabolite relative to sildenafil): 40-50%
Plasma concentrations as % of the parent drug ([2]; during the study, patient on ritonavir-boosted PI): 40-50%
Plasma concentration, t2 ([2]; t2, 10 a.m., 2 hours after intake of sildenafil and bosentan): 58.33 ng/mL
Plasma concentration, t4 ([2]; t4, noon, 4 hours after intake of sildenafil and bosentan): 61.85 ng/mL
Plasma concentration, t6 ([2]; t6, 2 p.m., 6 hours after intake of sildenafil and bosentan): 140.95 ng/mL
Plasma concentration, t8 ([2]; t8, 4 p.m., 8 hours after intake of sildenafil and bosentan): 121.35 ng/mL
Potency relative to sildenafil (phosphodiesterase): about half the potency

CC(C)CN(C[C@@H](O)[C@H](Cc1ccccc1)NC(=O)O[C@H]1CCOC1)S(=O)(=O)c1ccc(N)cc1 [amprenavir]
concentration at 2 h [3]: 1680 ng/mL
concentration at 4 h [3]: 3960 ng/mL
concentration at 6 h [3]: 2170 ng/mL
concentration at 8 h [3]: 1890 ng/mL
Cthrough ([3]; patient on fosamprenavir 700 mg bid, ritonavir 100 mg bid): 1495 ng/mL
Plasma levels versus therapeutic ranges ([3]; patient, therapeutic ranges from ref 16): within therapeutic ranges
Plasma concentration, t0 ([3]; ritonavir 100 mg bid): 1495 ng/mL

COc1ccccc1Oc1c(NS(=O)(=O)c2ccc(C(C)(C)C)cc2)nc(-c2ncccn2)nc1OCCO [bosentan]
Increase of Cmax ([4]; by steady-state sildenafil, healthy volunteers): 42%
Increase in AUC at steady state [4, 7]: 422%
Increase in Cmax at steady state [4, 7]: 512%
concentration at 2 h [2]: 3370 ng/mL
concentration at 4 h [2]: 1750 ng/mL
concentration at 6 h [2]: 1310 ng/mL
concentration at 8 h [2]: 1230 ng/mL
Cthrough (through concentration) [2]: 1546.53 ng/mL

CC(C)c1nc(CN(C)C(=O)N[C@H](C(=O)N[C@@H](Cc2ccccc2)C[C@H](O)[C@H](Cc2ccccc2)NC(=O)OCc2cncs2)C(C)C)cs1 [ritonavir]
concentration at 2 h [3]: < 50 ng/mL
concentration at 4 h [3]: < 50 ng/mL
concentration at 6 h [3]: < 50 ng/mL
concentration at 8 h [3]: < 50 ng/mL
Plasma levels in all of the samples ([3]; ritonavir 100 mg bid, bosentan coadministered): undetectable
Plasma concentration, t0 ([3]; ritonavir 100 mg bid): <50 ng/mL

CCCc1nn(C)c2c(=O)[nH]c(-c3cc(S(=O)(=O)N4CCN(C)CC4)ccc3OCC)nc12 [sildenafil]
Plasma concentration at which maximal reductions in PAP and PVR were obtained [5]: ~100 ng/mL
tmax ([1]; healthy adults, 20 mg tid, oral): approximately 1 hour
Cmax ([1]; healthy adults, sildenafil 20 mg tid): about 145 ng/mL
Increase of AUC ([4]; with ritonavir 500 mg twice daily): 11 fold
Mean PAP ([6]; May 2012, worsening exertional dyspnea on sildenafil 20 mg tid): 47 mmHg
Mean PAP ([6]; October 2012, after sildenafil increased to 40 mg tid, bosentan 125 mg bid): 40 mmHg
6-minute walking test ([6]; October 2012, sildenafil 40 mg tid, bosentan 125 mg bid): 479 m
NYHA stage change ([6]; after introduction of sildenafil 20 mg tid): from NYHA stage III to NYHA stage II
Mean PAP ([6]; after sildenafil 20 mg tid was added to bosentan, previously 63 mmHg): 43 mmHg
Eye fundus examination versus baseline ([6]; during follow-up): no significant changes
Influence on systemic blood pressure ([6]; measured regularly during the investigation): no significant influence
Adverse reactions during follow-up ([6]; patient with raised sildenafil levels, headache, flushing, dyspepsia, priapism): did not report any adverse reactions
Plasma concentration versus the therapeutic range ([2]; coadministration of sildenafil and ritonavir-boosted PI): above the therapeutic range
concentration at 2 h [2]: 925 ng/mL
concentration at 4 h [2]: 566 ng/mL
concentration at 6 h [2]: 1730 ng/mL
concentration at 8 h [2]: 900 ng/mL
Cthrough (through concentration) [2]: 276.94 ng/mL
